Results pooled from the literature.
Lines come from different studies, so protocols differ.
Target: Serine/threonine-protein kinase MARK2 (MARK2, Homo sapiens, UniProt Q7KZI7)

C1=C/COCc2cc(ccc2OCCN2CCCC2)Nc2nccc(n2)-c2cccc(c2)COC/1 — remaining binding (binding; 0.1 µM): 66%
COc1ccc2[nH]c3c4[nH]c5ccc(OC)cc5c4c4c(c3c2c1)C(=O)NC4=O — remaining binding (binding; 1 µM): 71%
C=CC(=O)N1CCC([C@@H]2CCNc3c(C(N)=O)c(-c4ccc(Oc5ccccc5)cc4)nn32)CC1 — inhibition (enzyme activity, inhibitor; 1 µM): 0%
Cc1cc(O)c(-c2ccc([C@@H](C)CN(C)C)cc2)c2c1[nH]c(=O)c1sccc12 — inhibition (enzyme activity, inhibitor; 0.1 µM): 4.31%
Cc1ccc(NC(=O)c2ccnc(C(F)(F)F)c2)cc1-c1cc(OCCO)nc(N2CCOCC2)c1 — remaining binding (binding; 1 µM): 99%
C=CC(=O)N1CCC[C@@H](n2nc(-c3ccc(Oc4ccccc4)cc3)c3c(N)ncnc32)C1 — inhibition (enzyme activity, inhibitor; 1 µM): 10%
COc1ccc2oc(-c3ccc4nc(N)oc4c3)c/c(=N\c3ccccc3NC(=O)CCN)c2c1 — remaining binding (binding; 1 µM): 97%
CCCCC(=O)Nc1ccc(-c2ccc3ncn(CCC)c(=O)c3c2)cn1 — remaining binding (binding, competition with immobilised ligand; 0.5 µM): 92%
